Screening data: PubChem, Broad Institute
In the library only some 4.4% were active in any assay of this set; here they are far more common.
T cruzi repl: inhibitors of intracellular T. cruzi growth, primary screen, luminescence, NIH3T3 host cells. T. cruzi beta-gal in NIH3T3, 90 h. inhibition, % (concentration not given with the values). hit rate 1.4% among 300,000. AID 1885, 2009;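 active = mean inhibition across valid replicates above about 55%, limit read from the data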;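 also: signal also drops with host cell toxicity which is not excluded here; higher percent means less beta-gal luminescence so fewer parasites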
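System – NIH/3T3 host cells with β-galactosidase reporter T. cruzi · Doses – single 50 nL compound addition per well in DMSO · Reagent – 5000 T. cruzi trypomastigotes/well · Medium – Low-serum DMEM with 2% FBS · Timing – ≥90 h infection period, 3 h prior cell attachment · Evaluation – parasite load inhibition, % · Technique – GalScreen luminescence, 60 min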
HSF1 inh: HSF1 inhibitors in luciferase reporter cells, primary screen, cell-based, NIH3T3, luminescence; NIH3T3-HGL HSE-luciferase, MG132-induced, luminescence 8 h; active compounds read low; activity change, negative = inhibition, % at 7.5 µM (by protocol); hit rate 0.77% among 300,000; AID 2098, 2009;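 active = more than half of replicate wells show activity change below -50%, luminescence cut by over half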;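 also: luciferase reports HSF-1 transcriptional activity via heat shock element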
HSF-1 act: HSF-1 activators, primary screen, NIH3T3-HGL cells, MG132 stress, luminescence, single point; NIH3T3-HGL HSF-1 luciferase reporter, 8 h; 100% = twice DMSO control signal; activation, % at 9 µM; hit rate 1.7% among 300,000;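 active = mean replicate activation of at least 50% with a set share of replicates each reaching 50%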
Calb FLC: C. albicans growth inhibition with fluconazole, primary screen, CaCi-2 strain, Alamar Blue fluorescence | growth inhibition, % (concentration not given with the values) | C. albicans CaCi-2 + fluconazole, 48 h | hit rate 0.57% among 300,000;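 active = growth inhibition above about 58% in most replicates, limit read from the data, passing the limit was not always enough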;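 also: all wells also contain fluconazole at 8 µg/ml as a sub-toxic cotreatment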
HIF activator: HIF pathway transcriptional activators, primary screen, cell-based, U2OS HRE-luciferase, luminescence | U2OS HRE-luciferase reporter; normalized: DMSO 0%, desferrioxamine 100% | activation, % at 7.5 µM (by protocol) | hit rate 0.32% among 300,000;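 active = mean activation of at least 10% of the iron chelator positive control signal, with at least half of replicates also reaching 10%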
Each line names hits and unclear results; the compound was inactive in the other large screens.

O=C(N/N=C/c1cc(Br)cc(Cl)c1O)c1ccc2c(c1)OCO2	Calb FLC 94, HIF activator 19
COc1ccc(CC(C)Nc2cccc(SC)c2)cc1 (stereo not given)	HSF1 inh -59
CCCCCCCCCCOC(=O)Cn1c(COc2ccc(OC)cc2)[n+](C)c2ccccc21	none
CC(C)/C=C(/C(=O)c1ccc(Cl)cc1Cl)n1cncn1	none
COc1ccc(-n2nc(C(=O)NCC(=O)NCCCN3CC(C)CC(C)C3)c3ccccc3c2=O)cc1OC (stereo not given)	none
CC(=O)c1c(C)[nH]c(C(=O)Nc2ccc(C)c(C)c2)c1C	Calb FLC 96
O=C(NNC(=S)NC(=O)c1ccc(Br)cc1)c1ccc([N+](=O)[O-])cc1	Calb FLC 87
CCOC(=O)c1c(C)[nH]c(C(=O)Nc2ccc(NC(C)=O)cc2)c1C	none
COc1cccc(NC(=O)c2cc([N+](=O)[O-])ccc2NCc2cccnc2)c1	none
COC(=O)c1c(C)[nH]c(C(=O)CSc2ccc(Cl)cc2)c1C	HSF-1 act 91
O=C1C(=O)N(C/C=C/c2ccccc2)c2ccccc21	none
Cc1nn(-c2ccc([N+](=O)[O-])cc2)c2c1C(c1ccc(OC(F)F)cc1)N1C(=N2)C(=O)Nc2ccccc21 (stereo not given)	T cruzi repl 91, Calb FLC 87
Cc1ccc(NC(=S)N/N=C/c2ccc([N+](=O)[O-])s2)cc1	T cruzi repl 63, HSF-1 act inconclusive
O=C(Cn1cnc2ccccc21)N/N=C/c1cccc([N+](=O)[O-])c1	none
COc1ccc(CN2CCNC(=O)C2CC(=O)N(C)CC2CCOCC2)cc1OC (stereo not given)	HIF activator 26
O=C(CN1CC[n+]2c(-c3ccccc3)csc21)c1ccc(Br)cc1	none
O=C(Nc1ccc(OCC(F)(F)C(F)F)c(C(F)(F)F)c1)c1ccccc1O	HSF-1 act 66
Cc1ccc(-n2nc(C)c(C(=O)O)n2)c(C)c1	none (no result: HIF activator)
O=C1C2C3C=CC(C3=C(c3ccccc3)c3ccccc3)C2C(=O)N1Cc1ccccc1 (stereo not given)	none
COc1ccc(C/C(O)=C(\C#N)c2nc3ccccc3s2)cc1	Calb FLC 94
CCOc1ccc(CCNC(=O)c2nn(C)c3c2CS(=O)(=O)c2ccccc2-3)cc1	HSF1 inh -53
CCc1ccc(CN(C)C(=O)CCc2nc3ccccc3n(-c3ccc(OC)cc3)c2=O)cc1	HSF-1 act 70
N#Cc1ccc(/C=N/NC(=O)c2cc(-c3cccs3)nc3ccccc23)cc1	HSF-1 act 60
CCCCn1c(NC(=O)c2ccccc2)nc2ccccc21	T cruzi repl 56 (no result: HIF activator)
CCCCn1c(NCc2ccccc2O)nc2ccccc21	none
O=C(COC(=O)C1(c2ccccc2F)CCCC1)N1CCc2ccccc21	HSF1 inh -61
CCC1(C)CC2(CCCN(CCC(=O)c3ccccc3)C2)CCO1 (stereo not given)	none
CCN(CC)CCCNc1nc2cc(OC)c(OC)cc2c2nc(-c3cccnc3)nn12	none
O=C(N/N=C/c1ccc(Cl)cc1)c1ccc2c(c1)OCO2	HSF-1 act 55
